Many of the other results were omitted from the sample, so hits are more common in it than they were.
HCT116 PTEN-null: suppresses growth of cells with PTEN deletion. HCT116 PTEN-null viability, CellTiter-Glo, 60 h; active compounds read low. viability, % at 10 µM. actives 1.2% (n = 140,000). AID 827;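 active = viability at or below a set limit, 4 SD under the median of all tested compounds, cut at about 3.7% in these data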;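 note: PTEN knockout HCT116 line with beta catenin targeted HCT116 as companion control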
H69AR inhibit: blocks growth of human H69AR lung tumor cells. actives 6% (n = 85,000). viability, % at 10 µM. AID 598. H69AR lung tumor viability, ATP luminescence, 72 h; active compounds read low;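 active = viability at or below 40%; inactive = viability above 40%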;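 note: multidrug resistant small cell line overexpressing MRP-1 efflux transporter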
Lung fibro prol: blocks proliferation of human lung fibroblasts; AID 719; LL 47 human lung fibroblast viability, ATP luminescence; active compounds read low; viability, % at 10 µM; actives 1.1% (n = 85,000);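 active = viability at or below 50% in the single dose screen; inactive = viability above 50%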;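 note: compound exposure lasted 72 h before the ATP readout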
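Material: human lung fibroblast line LL 47, low passage; Evaluation: viability percentage against median untreated-cell control; Buffer or medium: 15% FBS in IMEM; Incubation: 72 h compound exposure at 37 °C after overnight plating; Dosing: 0.1% DMSO in all compound wells; Measured by: CellTiter-Glo luminescence.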
HUVEC inhibit: inhibitors of human endothelial cell proliferation; viability, % at 10 µM (by protocol); AID 648; HUVEC proliferation, CellTiter-Glo luminescence, 72 h; active compounds read low; actives 1.1% (n = 86,000);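 active = viability at or below 30%; inactive = viability above 30%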
bCat KO growth: beta-catenin-lacking colon tumor cell growth suppression | HCT116 beta-catenin knockout viability, CellTiter-Glo, 60 h; active compounds read low | viability, % at 10 µM | actives 1.5% (n = 140,000);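 active = viability at or under a set limit, the compound median less 4 SD, cut at about 6% in these data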
Each line names hits and unclear results; the compound was inactive in the other large screens.

CCOc1ccc(C2C=C(c3ccccc3)Nc3nnnn32)cc1 (centres undefined)	H69AR inhibit 32.8
CSc1nsc(/C=C/Nc2cccc(Cl)c2)c1C#N	H69AR inhibit 29.2
COc1ccc(-c2cc(C(=O)Nc3c(Cl)cc(Cl)cc3Cl)c3ccccc3n2)cc1OC	HCT116 PTEN-null 1.8, bCat KO growth 2.1 (no result: H69AR inhibit, Lung fibro prol, HUVEC inhibit)
Cc1ccc(-n2nnnc2SCC(=O)c2c(N)n(CC(C)C)c(=O)n(C)c2=O)cc1	none
O=C(Cn1c(SCC(=O)N2CCCc3ccccc32)nc2ccccc21)N1CCCC1	none
CCn1c(=O)cc(SCC(=O)Nc2ccc(OC)c(OC)c2)c2ccccc21	none
CC(C)Cn1c(N)c(C(=O)NCCN2CCOCC2)c2nc3ccccc3nc21	none
CCCCCCOC(=O)C(C#N)c1nc2ccccc2nc1N1CCOCC1 (centres undefined)	none
COc1cc(C(=O)Nc2ccc(S(=O)(=O)N(C)c3ccccc3)cc2)cc(OC)c1OC	none (no result: H69AR inhibit, Lung fibro prol, HUVEC inhibit)
COc1ccc(/C=C2\SC(=O)N(CCNC(=O)C3CCN(S(=O)(=O)c4cccs4)CC3)C2=O)cc1	none (no result: H69AR inhibit, Lung fibro prol, HUVEC inhibit)
CCOC(=O)c1c2ccc(OCC(=O)N/N=C/c3ccc(C)cc3)cc2n2ccccc12	HCT116 PTEN-null 1.6, bCat KO growth 1.5 (no result: H69AR inhibit, Lung fibro prol, HUVEC inhibit)
Cc1ccc(-n2nnnc2SCC(=O)Nc2ccc3c(c2)COC3=O)cc1C	Lung fibro prol 27
COCCn1c(SCC(=O)N2CCCc3ccccc32)nc2cccnc21	H69AR inhibit 19
CCOc1ccc(C(=S)NC2CCCCC2)cc1OC	none (no result: H69AR inhibit, Lung fibro prol, HUVEC inhibit)
Cc1cc(N2CCC(C)CC2)nc(NCc2ccccc2)n1	bCat KO growth 2.8 (no result: H69AR inhibit, Lung fibro prol, HUVEC inhibit)
Cc1ccc(S(=O)(=O)/N=C2\C(=O)c3ccccc3C([O-])=C2n2cc[n+](CCC(C)C)c2)cc1	Lung fibro prol 44, HUVEC inhibit 4.4, bCat KO growth 3.7
CCOC(=O)c1ccc(S(=O)(=O)Nc2ccccc2-c2nnn(CC)n2)cc1	none (no result: Lung fibro prol)
Cc1ccc(S(=O)(=O)N2CCN(C(=O)c3cc(=O)[nH]c4ccccc34)CC2)c(C)c1	H69AR inhibit 39
c1ccc(CNc2ccc3ccccc3n2)nc1	none
COc1ccc(CNCCC(c2ccc(F)cc2)c2ccc(OC)cc2)cc1 (centres undefined)	bCat KO growth 1.9 (no result: H69AR inhibit, Lung fibro prol, HUVEC inhibit)
COC(=O)c1cc(OC)c(OC)cc1NC(=O)c1ccccc1	H69AR inhibit 39
CCCCOC(=O)CCn1c(=S)oc2ccccc21	none
Cc1ccc(S(=O)(=O)N2CCC(=O)N(C(COCc3ccc(Cl)c(Cl)c3)Cc3ccccc3)CC2)cc1 (centres undefined)	none (no result: H69AR inhibit, Lung fibro prol, HUVEC inhibit)
Cc1[nH]nc2c1C(c1ccc(-c3ccccc3C#N)o1)C(C#N)=C(N)O2 (centres undefined)	H69AR inhibit 1.6
Cc1ccc(S(=O)(=O)n2nc(C)cc2C)cc1	none
COC(=O)c1ccc(CSc2nnc3sc4ccccc4n23)o1	none
COc1cccc(-c2ccc(C#N)c(OC(=O)c3c(Cl)cccc3Cl)n2)c1	none
CCCCc1c(CCC)c(=N)c2ccccc2n1C	none
Cc1noc(C)c1CSc1nc2ccccc2c(=O)n1-c1ccc(Cl)cc1	H69AR inhibit 14
COc1ccccc1-n1cnc2cc(NCc3cccs3)ccc21	H69AR inhibit 27, Lung fibro prol 46
COc1cc(CNCCN2CCOCC2)ccc1OCc1ccccc1Cl	none (no result: H69AR inhibit, Lung fibro prol, HUVEC inhibit)
CCC1CCCCN1C(=O)Cn1c(=O)n(CCC(=O)NCc2ccco2)c(=O)c2sccc21 (centres undefined)	none (no result: Lung fibro prol)
O=C1c2cccc3cccc(c23)C(=O)N1c1nccs1	none
Cc1ccccc1Oc1cc(-n2ncc(Cl)c(Cl)c2=O)ncn1	HCT116 PTEN-null 1.9, bCat KO growth 1.6 (no result: H69AR inhibit, Lung fibro prol, HUVEC inhibit)
COc1c(Cl)cc(Cl)cc1/C=C/C(=O)c1ccc(NC(=O)c2cccs2)cc1	HCT116 PTEN-null 1.8, bCat KO growth 2.6 (no result: H69AR inhibit, Lung fibro prol, HUVEC inhibit)
C=C(C)c1cccc(C(C)(C)NC(=O)N2CCN(c3ccccn3)CC2)c1	none
CC1CCN(c2c(NCc3ccc(C(=O)N4CCN(C5CCCCC5)CC4)cc3)c(=O)c2=O)CC1	none (no result: H69AR inhibit, Lung fibro prol, HUVEC inhibit)
Cc1cc(C)c(NC(=O)CSc2nc3ccc(NC(=O)CSc4nnnn4Cc4ccccc4)cc3s2)c(C)c1	H69AR inhibit 14 (no result: HCT116 PTEN-null, bCat KO growth)
CC(=O)Nc1cccc(Oc2cc(C#N)c(C#N)cc2N2CCCCCC2)c1	H69AR inhibit 31.6
O=C(N/N=C/c1cn(-c2ccccc2)nc1-c1ccc(F)cc1)c1ccc(Br)o1	none (no result: H69AR inhibit, Lung fibro prol, HUVEC inhibit)
Cc1cc(F)c(F)c(C(=O)NC2CC2)c1Cl	none
COC(=O)c1cc2occc2n1Cc1nc(-c2cccc(Cl)c2)oc1C	none (no result: H69AR inhibit, Lung fibro prol, HUVEC inhibit)
Cc1c(C(=O)Nc2ccc3c(c2)OCCO3)sc2nc(-c3ccccc3)cn12	H69AR inhibit 37.8
OC1CCCN(Cc2ccc3ccc4cccc5ccc2c3c45)C1 (centres undefined)	HCT116 PTEN-null 2.2, Lung fibro prol 49, HUVEC inhibit 2.4, bCat KO growth 1.3
Cn1c(C(=O)N2CCN(Cc3ccc4c(c3)OCO4)CC2)cc2c(=O)n(C)c3ccccc3c21	H69AR inhibit 38
Cc1ccc(/C(C#N)=C\c2ccc(N3CCOCC3)o2)cc1	none (no result: H69AR inhibit, Lung fibro prol, HUVEC inhibit)
N=c1c2c(-c3ccccc3)c(-c3ccccc3)n(Cc3ccco3)c2ncn1Cc1ccco1	HCT116 PTEN-null 1.4, H69AR inhibit 1.4, HUVEC inhibit 2.7, bCat KO growth 1.5 (no result: Lung fibro prol)
Cc1ccc(-n2c(O)c(C=Nc3ccc4c(c3)OCO4)c3ccccc3c2=O)cc1C	HCT116 PTEN-null 2.4, bCat KO growth 2.0 (no result: H69AR inhibit, Lung fibro prol, HUVEC inhibit)
CC1=C(C(=O)Nc2ccc([N+](=O)[O-])cc2)C(c2cccc(C(F)(F)F)c2)NC(=S)N1c1ccccc1 (centres undefined)	HCT116 PTEN-null 1.9, bCat KO growth 1.4 (no result: H69AR inhibit, Lung fibro prol, HUVEC inhibit)
CC(C)(C)C(=O)/C(=C/c1cccc([N+](=O)[O-])c1)n1cncn1	HCT116 PTEN-null 0.5, bCat KO growth 0.7 (no result: H69AR inhibit, Lung fibro prol, HUVEC inhibit)
Cc1ccc(Cl)cc1N1CCN(CC(O)COCc2ccco2)CC1 (centres undefined)	none (no result: H69AR inhibit, Lung fibro prol, HUVEC inhibit)
COC(=O)c1ccccc1NC(=O)c1ccc(COc2ccccc2)o1	none
Cc1ccc(-c2nnc(N3CCN(C(=O)CSc4ncn[nH]4)CC3)c3ccccc23)cc1	Lung fibro prol 2.9
CCCN1C(=O)SC(CC(=O)Nc2ccccc2C)C1=O (centres undefined)	H69AR inhibit 30
Cc1ccc(C(=O)N/C(=C/c2ccc(-c3cccc([N+](=O)[O-])c3)o2)C(=O)NC(C)(C)C)cc1	none (no result: H69AR inhibit, Lung fibro prol, HUVEC inhibit)
Cc1cccc(-n2c(SCc3cc(=O)n4ccsc4n3)nc3ccccc3c2=O)c1	none
O=C1c2ccccc2C(=O)C1c1ccc2ccccc2n1	H69AR inhibit 28
C=C(C)CN1C(=O)C(O)(CC(=O)c2ccc3c(c2)OCCO3)c2ccccc21 (centres undefined)	H69AR inhibit 39
CC(=O)N1CCCc2cc(S(=O)(=O)N(CC(C)C)CC(C)C)ccc21	none
CCOC(=O)c1c(C)oc2c1c(C(c1cccnc1)N1CCCCC1)c(O)c1ccccc12 (centres undefined)	H69AR inhibit 7.3
CCOC(=O)C(C(=O)OCC)C(Nc1cccc(Br)c1)c1ccccc1 (centres undefined)	HCT116 PTEN-null 1.6, bCat KO growth 3.5 (no result: H69AR inhibit, Lung fibro prol, HUVEC inhibit)
CCOc1ccc(C2C=C(c3ccc(C)cc3)Nc3nnnn32)cc1 (centres undefined)	H69AR inhibit 2.2, HUVEC inhibit 21.9
CCOC(=O)Cn1nnnc1C(CC)N(Cc1cccs1)Cc1cc2cc(C)ccc2[nH]c1=O (centres undefined)	none
CC1CCN(S(=O)(=O)c2ccc(Cl)cc2)CC1	none
